Shown are actives, neighbours in structure and some others; about 3.7% of the full set was active somewhere.
KCNK3 block: human KCNK3 channel inhibition, primary screen | O14649 | CHO-KCNK3 thallium flux, FluxOR fluorescence; active compounds read low | B-score at 10 µM | 340,000 tested, 0.84% active | AID 602410;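 active = B-score under library mean minus 4 SD, starting fluorescence ratio at most library mean plus 5 SD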;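 note: more negative B-score means stronger inhibition of thallium flux through KCNK3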
Target sequence (O14649 whole entry, looked up): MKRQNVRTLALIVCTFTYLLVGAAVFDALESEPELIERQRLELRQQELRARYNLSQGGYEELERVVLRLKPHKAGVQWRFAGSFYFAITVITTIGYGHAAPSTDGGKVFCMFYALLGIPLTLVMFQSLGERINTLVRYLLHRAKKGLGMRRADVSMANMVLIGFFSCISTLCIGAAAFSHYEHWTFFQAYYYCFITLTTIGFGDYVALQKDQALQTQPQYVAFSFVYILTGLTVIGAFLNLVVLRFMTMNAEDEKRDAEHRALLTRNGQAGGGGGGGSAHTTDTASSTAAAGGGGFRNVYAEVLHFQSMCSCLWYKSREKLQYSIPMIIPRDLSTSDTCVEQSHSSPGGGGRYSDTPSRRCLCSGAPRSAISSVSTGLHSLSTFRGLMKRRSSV
KCNQ1 block: inhibitors of human KCNQ1 potassium channel; B-score at 10 µM; P51787; 310,000 tested, 1.3% active; AID 2642; CHO-K1 KCNQ1, FluxOR thallium flux fluorescence; active compounds read high;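 active = compounds whose thallium flux B-score, printed positive for inhibition, exceeds three library SD while starting fluorescence stays within three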;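 note: channel opened by potassium depolarization with thallium stimulus after 20 min compound exposure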
hERG protect: hERG (human) protection from proarrhythmic block; Q12809; CHO-hERG, FluxOR thallium flux, dofetilide IC70 present; activation (rescue from dofetilide block), less the hit threshold, % at 10 µM; 310,000 tested, 0.51% active; AID 1511;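 active = activation above the mean of controls blocked by dofetilide plus 5 SD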;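 note: thallium influx through hERG after potassium depolarization seen as dye fluorescence rise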
KCNK9 block: blocks the human KCNK9 two-pore domain potassium channel. B-score at 10 µM. HEK293 KCNK9, FluxOR thallium flux fluorescence; active compounds read low. 310,000 tested, 1.2% active;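 active = ratio B-score over 3 SD below the library mean, with starting fluorescence within 5 SD of its mean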;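 note: negative B-score means less thallium flux so channel inhibition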
Kir21 inh: blocks the mouse Kir2.1 inward-rectifier potassium channel | P35561 | HEK293-Kir2.1, FluxOR thallium flux fluorescence; active compounds read low | B-score at 10 µM | 310,000 tested, 0.85% active | AID 1672;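 active = fluorescence ratio B-score at or below minus 3 SD of library scores, with starting-brightness B-score within 2 SD, cut at about -4.2 in these data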;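 note: channel flux triggered by added potassium and thallium sulfate stimulus; B-score of peak minus minimum fluorescence over baseline after thallium stimulus; more negative B-score means stronger Kir2.1 block with less thallium influx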
KCNQ1 pot: potentiators or activators of human KCNQ1 potassium channel; B-score at 10 µM; CHO-K1 KCNQ1, thallium flux FluxOR fluorescence; active compounds read high; 310,000 tested, 0.35% active; AID 2648;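 active = fluorescence ratio B-score, a plate-corrected score, at least three library SD, with initial intensity B-score within 5 SD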
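Test system: CHO-K1 cells stably expressing KCNQ1 / Medium: assay buffer / Also added: depolarizing K+/Tl+ stimulus, K2SO4 and Tl2SO4 each 12.5 mM in 5x stock / Incubation: 90 min dye loading and 20 min compound exposure, both at room temperature / Signal: thallium influx via FluxOR fluorescence, kinetic imaging / Evaluation: B score of baseline-normalized fluorescence ratio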
KCNK3 inh conf: confirmation of human KCNK3 two-pore domain potassium channel inhibitors | CHO-KCNK3 thallium flux, FluxOR fluorescence; 0% buffer, 100% carvedilol maximal block | shares compounds with KCNK3 block | 2,400 tested, 99% active | AID 651638 | ratio percent of control, % at 10 µM;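 active = ratio percent of control, averaged over triplicates, above buffer control mean plus 5 SD, cut at about 64% in these data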;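 note: ratio is the fluorescence rise from min to max over baseline after thallium stimulus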
KCNK3 noninduced: activity in cells without induced KCNK3 expression; 2,400 tested, 40% active; shares compounds with KCNK3 block; non-induced KCNK3 parental cells, FluxOR thallium flux; active compounds read low; thallium flux ratio (lower = more inhibition) at 10 µM;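 active = thallium flux ratio, averaged over three wells, more than 5 SD below the buffer control mean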;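 note: host cells are CHO cells without KCNK3 induction; ratio is peak minus trough fluorescence over baseline then normalized to buffer controls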
Starred values were filed as active, the others as inactive; i = inactive; . = not tested or not shown.

SMILES | KCNK3 block | KCNQ1 block | hERG protect | KCNK9 block | Kir21 inh | KCNQ1 pot | KCNK3 inh conf | KCNK3 noninduced
CCNC(=O)CN(c1ccc(Br)c(C)c1)S(C)(=O)=O | i | i | -9.0 | i | -1.63 | i | . | .
CCCCc1nc(N2CCOCC2)c(C#N)c2c1CCCC2 | -11.4* | i | -10.8 | i | 0.07 | i | 108.3* | i
Cc1ccc(S(=O)(=O)CCC(=O)c2cccc([N+](=O)[O-])c2)cc1 | -9.46* | i | -26.3 | i | -9.46* | i | 113.7* | 0.118*
O=S(=O)(NCc1ccccc1)c1ccc(-n2cccn2)cc1 | i | i | -7.6 | i | 0.54 | i | . | .
O=C(N/N=C/c1cccs1)c1ccc(NC(=O)c2ccccc2Cl)cc1 | i | i | -5.5 | i | 0.7 | i | . | .
CC1CN(c2nc3ccccc3nc2SCC(=O)Nc2ccc(F)cc2)CC(C)O1 (configuration not stated) | -8.75* | i | -14.6 | i | 2.41 | i | 105.7* | 0.142*
Cc1ccc(S(=O)(=O)Nc2ccc3nc(C)sc3c2)cc1 | i | i | -9.9 | i | 0.34 | i | . | .
COc1cc(C(=O)Nc2ccccc2N2CCCCC2)cc(OC)c1OC | -10.2* | i | -12.5 | i | 0.16 | i | 126.0* | 0.117*
OCCNc1nc(N2CCCCC2)nc2ccccc12 | i | i | -4.7 | i | 0.65 | i | . | .
Cc1ccc(NC(=O)c2ccc(Cl)c(S(=O)(=O)N3CCc4ccccc43)c2)nc1 | -11.5* | . | . | . | . | . | 144.3* | 0.133*
O=C(Nc1ccc2nc(C3CC3)n(Cc3ccc(F)cc3)c(=O)c2c1)c1ccco1 | -9.86* | i | -8.4 | i | 0.84 | i | 89.0* | i
COc1ccc(OC)c(Nc2nc(NCc3ccco3)c3ccccc3n2)c1 | -16.5* | i | -9.4 | i | -0.12 | i | 133.7* | 0.152*
O=C(Nc1ccccc1F)NC1CCCCCCC1 | i | i | -5.4 | i | 0.05 | i | . | .
c1ccc(CN2CCN(c3nc4ccccc4c4ccccc34)CC2)cc1 | -11.1* | i | -10.7 | i | 1.09 | i | 98.3* | i
CCOC(=O)c1nnn(-c2nonc2N)c1CN(C)Cc1ccccc1 | i | i | -14.7 | i | -1.18 | i | . | .
CCOc1ccc(/C=N/NC(=O)Cc2csc(Nc3cccc(C(F)(F)F)c3)n2)cc1 | -10.6* | i | -3.8 | i | 0.98 | i | 105.7* | i
Cc1cccc(NC(=O)C(C)Sc2nc3nc(C)cc(C)n3n2)c1 (configuration not stated) | i | . | . | . | . | . | . | .
O=C(C1CC(c2ccccc2O)=NO1)N1CCc2ccccc2C1 (configuration not stated) | -9* | i | -2.8 | i | 0.12 | i | 99.3* | i
COc1ccc(CN2C(=O)c3cccc4cccc2c34)cc1F | -9.34* | i | -8.9 | i | -0.16 | i | 90.3* | i
Cc1nc(Cl)c(Cl)n1CCOc1ccccc1 | i | i | -6.9 | i | -0.26 | i | . | .
CSc1nc(N2CCN(Cc3ccc4c(c3)OCO4)CC2)c2ccccc2n1 | -12.9* | i | -9.6 | i | -0.2 | i | 112.0* | i
Cc1cc(C)c(C#N)c(SCC(=O)c2ccc(Cl)cc2Cl)n1 | -10.1* | i | -3.0 | i | 1.06 | i | 108.3* | 0.153*
CCOC(=O)c1ccc(S(=O)(=O)N2CC(=O)Nc3ccccc32)cc1 | i | i | -1.1 | i | 0.09 | i | . | .
Cc1ccc(N2CCN(c3ncccc3[N+](=O)[O-])CC2)c(C)c1 | -8.8* | i | -4.7 | i | 0.56 | i | 108.3* | 0.152*
Cc1csc(NC(=O)c2ccc(Cn3nc(C)c(Br)c3C)o2)n1 | i | i | -23.2 | i | -0.06 | i | . | .
